Assays:
[1] = target: Metabotropic glutamate receptor 3 (Rattus norvegicus) (UniProt P31422); test: Antagonistic activity against Glutamate receptor in rat spinal cord at concentration of 5 uM.; assay type: functional, tissue-based
Procedure, shortened: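 Neonatal hemisectioned spinal cord from Wistar rats (Alderley Park strain, 2-7 days old), anaesthetised with intraperitoneal urethane (25% w/v, […]) and then decapitated. Cord superfused with oxygenated medium at 1 mL/min. Agonist (SP, SP(6-11), glutamate or carbachol) applied as 2-mL doses in the superfusate. Antagonist superfused for at least 15 min before agonists were retested. Read-out: % change in ventral root–cord DC potential response amplitude.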

[2] = target: Substance-P receptor (Cavia porcellus) (UniProt P30547); test: Antagonistic activity against Substance P(6-11) receptor in guinea pig ileum at concentration of 5 uM.; assay type: functional, tissue-based
Procedure, shortened: (§1)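 Distal ileum from Dunkin-Hartley guinea pigs (300-350 g, both sexes) in a Krebs organ bath at 37 °C, gassed with 95% O2/5% CO2. Agonist (SP or SP(6-11)) dose-response curves run on a 3-min cycle with 1-min contact, with and without antagonist. Dose ratio = agonist EC50 with antagonist / EC50 alone. At least two preparations per compound; ratios below 2 taken as insignificant.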

[3] = In vitro antagonistic activity against Substance P on guinea pig ileum at concentration of 10 uM.; assay type: functional, Cavia porcellus
Procedure, shortened: (§2)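 Dose-response curves used a 3-min cycle with 1-min contact and washout, with SP or SP(6-11)-hexapeptide as agonist. Dose ratio is the agonist EC50 with antagonist divided by the EC50 alone. At least two preparations per compound; ratios under 2 were considered insignificant.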

[4] = target: Substance-P receptor (Rattus norvegicus) (UniProt P14600); test: Antagonistic activity against Substance P(6-11) receptor in rat spinal cord at concentration of 50 uM.
[5] = target: Substance-P receptor (Cavia porcellus) (UniProt P30547); test: Antagonistic activity against Substance P receptor in guinea pig ileum at concentration of 5 uM.; assay type: functional, tissue-based; procedure, shortened: as §1
[6] = target: Substance-P receptor (Rattus norvegicus) (UniProt P14600); test: Antagonistic activity against Substance P(6-11) receptor in rat spinal cord at concentration of 5 uM.
[7] = target: Substance-P receptor (Rattus norvegicus) (UniProt P14600); test: Antagonistic activity against Substance P receptor in rat spinal cord at concentration of 50 uM.
[8] = In vitro antagonistic activity against Substance P(6-11) in guinea pig ileum at concentration of 10 uM.; assay type: functional, Cavia porcellus; procedure, shortened: as §2
[9] = target: Substance-P receptor (Rattus norvegicus) (UniProt P14600); test: Antagonistic activity against Substance P receptor in rat spinal cord at concentration of 5 uM.
[10] = target: Substance-P receptor (Cavia porcellus) (UniProt P30547); test: Antagonistic activity against Substance P receptor in guinea pig ileum at concentration of 100 uM.; assay type: functional, tissue-based; procedure, shortened: as §1
[11] = target: Substance-P receptor (Cavia porcellus) (UniProt P30547); test: Evaluated in vitro for percent agonist activity in guinea pig ileum (substance P receptor); assay type: functional, tissue-based
[12] = target: Substance-P receptor (Cavia porcellus) (UniProt P30547); test: Antagonistic activity against Substance P(6-11) receptor in guinea pig ileum at concentration of 100 uM.; assay type: functional, tissue-based; procedure, shortened: as §1

Sequence of Substance-P receptor (Rattus norvegicus) (P14600 whole entry, looked up): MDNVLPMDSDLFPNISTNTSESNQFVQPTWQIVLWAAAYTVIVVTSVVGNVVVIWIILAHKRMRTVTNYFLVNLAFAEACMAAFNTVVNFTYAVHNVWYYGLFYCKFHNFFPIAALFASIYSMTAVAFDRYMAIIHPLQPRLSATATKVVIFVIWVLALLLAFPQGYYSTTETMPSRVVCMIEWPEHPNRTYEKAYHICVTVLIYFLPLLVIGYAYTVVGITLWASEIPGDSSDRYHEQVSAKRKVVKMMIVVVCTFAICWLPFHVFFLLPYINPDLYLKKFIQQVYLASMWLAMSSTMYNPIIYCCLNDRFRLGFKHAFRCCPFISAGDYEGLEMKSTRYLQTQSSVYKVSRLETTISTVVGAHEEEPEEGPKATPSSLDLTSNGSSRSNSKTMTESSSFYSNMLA
Sequence of Substance-P receptor (Cavia porcellus) (P30547 whole entry): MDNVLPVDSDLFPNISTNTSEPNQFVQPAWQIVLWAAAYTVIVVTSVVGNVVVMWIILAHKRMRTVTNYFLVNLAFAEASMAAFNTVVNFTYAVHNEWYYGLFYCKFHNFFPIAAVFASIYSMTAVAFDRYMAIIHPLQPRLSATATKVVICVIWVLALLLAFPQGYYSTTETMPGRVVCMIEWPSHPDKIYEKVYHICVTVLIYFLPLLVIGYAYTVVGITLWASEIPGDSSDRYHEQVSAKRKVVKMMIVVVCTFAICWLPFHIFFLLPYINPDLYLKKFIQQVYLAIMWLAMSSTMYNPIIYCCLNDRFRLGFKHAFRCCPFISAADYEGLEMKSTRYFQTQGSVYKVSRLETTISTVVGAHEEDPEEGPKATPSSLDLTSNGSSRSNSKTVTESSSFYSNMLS
Sequence of Metabotropic glutamate receptor 3 (Rattus norvegicus) (P31422 23-879 limits assumed): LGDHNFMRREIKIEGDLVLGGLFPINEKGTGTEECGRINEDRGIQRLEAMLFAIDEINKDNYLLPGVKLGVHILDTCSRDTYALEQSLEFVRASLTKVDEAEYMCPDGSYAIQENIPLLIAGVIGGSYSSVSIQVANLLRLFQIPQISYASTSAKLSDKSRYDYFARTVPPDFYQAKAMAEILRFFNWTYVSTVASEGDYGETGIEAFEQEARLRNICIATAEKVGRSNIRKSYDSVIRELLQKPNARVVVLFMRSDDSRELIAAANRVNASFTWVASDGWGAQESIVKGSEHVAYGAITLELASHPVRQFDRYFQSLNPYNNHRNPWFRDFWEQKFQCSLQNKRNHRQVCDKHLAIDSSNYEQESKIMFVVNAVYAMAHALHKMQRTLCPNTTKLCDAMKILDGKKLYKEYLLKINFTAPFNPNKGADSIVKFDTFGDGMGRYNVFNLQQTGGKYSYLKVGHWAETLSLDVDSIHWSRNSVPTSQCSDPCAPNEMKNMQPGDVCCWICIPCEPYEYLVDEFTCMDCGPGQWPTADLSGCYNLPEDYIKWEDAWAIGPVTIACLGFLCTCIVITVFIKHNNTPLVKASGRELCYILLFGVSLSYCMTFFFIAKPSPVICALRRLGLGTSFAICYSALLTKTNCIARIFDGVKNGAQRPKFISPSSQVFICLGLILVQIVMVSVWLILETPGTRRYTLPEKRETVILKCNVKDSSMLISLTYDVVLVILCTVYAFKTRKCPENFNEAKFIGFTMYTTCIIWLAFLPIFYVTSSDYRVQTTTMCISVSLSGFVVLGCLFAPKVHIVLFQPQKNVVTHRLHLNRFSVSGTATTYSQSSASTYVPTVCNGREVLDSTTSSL

Row | SMILES | Change in amplitude response [1] [%] | Activity [2] [dose ratio] | Activity [3] [dose ratio] | Change in amplitude response [4] [%] | Activity [5] [dose ratio] | Change in amplitude response [6] [%] | Change in amplitude response [7] [%] | Activity [8] [dose ratio] | Change in amplitude response [9] [%] | Activity [10] [dose ratio] | SP [11] [%] | Activity [12] [dose ratio]
1 | CSCC[C@@H](NC(=O)[C@H](CC(C)C)NC(=O)[C@@H](Cc1c[nH]c2ccccc12)NC(=O)C(Cc1ccccc1)NC(=O)[C@@H](Cc1c[nH]c2ccccc12)NC(=O)[C@H](CCC(N)=O)NC(=O)[C@H](CCC(N)=O)NC(=O)C1CCCN1C(=O)[C@H](CCCCN)NC(=O)C1CCCN1C(=O)[C@@H](N)CCCN=C(N)N)C(=O)O (stereo in doubt) | -20 | 3.4 | 5.3 | -100 | 6.3 | -62 | 16 | 4.3 | 21 |  |  | 
2 | COC(=O)[C@@H](CCSC)NC(=O)[C@H](CC(C)C)NC(=O)CNC(=O)[C@H](Cc1c[nH]c2ccccc12)NC(=O)[C@@H](Cc1c[nH]c2ccccc12)NC(=O)[C@H](CCC(N)=O)NC(=O)[C@H](CCC(N)=O)NC(=O)[C@@H]1CCCN1C(=O)[C@H](CCCCN)NC(=O)[C@@H]1CCCN1C(=O)[C@@H](N)CCCN=C(N)N |  |  |  |  |  |  |  |  |  | < 2 | < 0.0001 | < 2

From ChEMBL document CHEMBL1123529, “Analogues of substance P. Peptides containing D-amino acid residues in various positions of substance P and displaying agonist or receptor selective antagonist effects” (1986)
